Measurements from the EternaBench riboswitch data.

System: MS2 coat protein
Experiment: apparent Kd, MS2 coat protein; higher = weaker binding; RNA-MaP array; FMN 200 µM where present
Outline: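 Designs were transcribed by stalled E. coli RNA polymerase on Illumina sequencing-chip clusters. They were titrated with SNAP-549-labelled MS2 coat protein from 0.7 or 1.5 nM, doubling to 3 µM, without and then with constant ligand. Buffer: 100 mM Tris-HCl pH 7.5, 80 mM KCl, 4 mM MgCl2, BSA, DTT, yeast tRNA, Tween-20. Green signal was normalised to red-channel RNA signal and control-cluster median Fmax. Apparent Kd is the median of filtered per-cluster binding-curve fits.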

[1] = designed as: OFF switch for flavin mononucleotide, no ligand
[2] = ligand present: flavin mononucleotide, designed as: OFF switch for flavin mononucleotide
[3] = designed as: ON switch for flavin mononucleotide, no ligand
[4] = ligand present: flavin mononucleotide, designed as: ON switch for flavin mononucleotide

| Sequence | apparent Kd [1] [nM] | apparent Kd [2] [nM] | apparent Kd [3] [nM] | apparent Kd [4] [nM] |
| --- | --- | --- | --- | --- |
| GGGAUAGGAGGAUAUGUUCUAGCUCACAUGAGGAUCACCCAUGUGGUGUCCGUUGGUAGCGCAGAAGGCUUACCUA | 792 | 662 |  |  |
| AAGUAUAAGGGCAUUAAACAUGAGGAUCACCCAUGUACAAUAGAGGAUAUGCAUUUCGGUUUAGAGUAGAAGGUUAGAGAAUAU | 27.6 | 33.7 |  |  |
| AAUUCAAACAGAGGAUAUUGUUUAUCUCUAUUGCAAGAAGGCUGAUCUUACUACUUACUUAUGAAACAUGAGGAUCACCCAUGU |  |  | 36.6 | 31.8 |
| GAGAGCCGCGAAGGAUAUACAUCCGUGACCGUCAACAUGAGGAUCACCCAUGUAGAAGGUCGCUGCCUCUUGACAACUGACAAG | 5.16 | 18.4 |  |  |
| AUAUAUUAGUUAGGAUAUCUGUAAUUUAUUGAAACAUGAGGAUCACCCAUGUUCAUAAAUUUAUAGGAGAAGGGAUAGAUAUAU |  |  | 5.17 | 5.03 |
| GGAGACCUCACAGGAUAUGCUGGACUUUGUCCAGCAGAAGGGUGAAAACAUGAGGAUCACCCAUGUAUGGUCUCCAAAUUUAAA |  |  | 200 | 13.2 |
| GCCAAUAAGAUUGGCACCGGCGCGCAGGAUAUGCUGGCCUACAUGAGGAUCACCCAUGUCUAAAUGCAGAAGGGUGAGCUGAGC |  |  | 444 | 82.4 |
| UCCACUGCUGAGAAGGGAUACGUCUGGUUCGCAUCAGGAUAUCGAUACAGUGCAGCAUGAGGACAUGAGGAUCACCCAUGUGUG |  |  | 103 | 53.6 |
| UUUAUAUAGUAAGGAUAUGUAUUAUUUUUUACAACAGAAGGUACUGACAUGAGGAUCACCCAUGUUUUAGUGUGGGCAUGUAGU | 296 | 364 |  |  |
| UUCUUGCAAGGAUAUGAUUUAAGUAACAUGAGGAUCACCCAUGUUUUUCCGUUGUUAUGUUCAGAAGGUGCGUGAU | 55.8 | 63.3 |  |  |
| GGAAAACAUGAGGAUCACCCAUGUGAGGAUAUUGAAACAAACAAAACAAACAAACAAACAAGAAGGCACAGGAA | 26.1 | 25.5 |  |  |
| AAAUAAGUUGCAGGAUAUUAUUUUUGAUAAAUAUAAGAAGGGCAACAAACCUCACAUGAGGAUCACCCAUGUACCCAUGUAUCU | 65.5 | 30 |  |  |
| GUAUAUCACUCAGGAUAUCUGUAAUUUAUUGAAACAUGAGGAUCACCCAUGUUCAUAAAUUUAUAGGAGAAGGGAGAGAUAUAC |  |  | 4.39 | 4.58 |
| AAAGAGCGAGGAUAUGCGUGCCGGUGCGGCCAGCCGAUGUGACAUGAGGAUCACCCAUGUAGAAGGCGCAGAAA | 14.3 | 14.7 |  |  |
| AGAGUUUCGUUGUGACCCAUUCACAUGAGGAUCACCCAUGUAGAGGAUAUAGGUCACCACGGUACCUAGAAGGCUACAGGUGUG | 13.4 | 15.5 |  |  |
| ACGGAGACACAAAUGUUCCACGGUGCAGAAGGGUCCCUCACAUGAGGAUCACCCAUGUAACUCGGACAGGAUAUGCUCCUGGGA |  |  | 135 | 9.78 |
| CUAGCUAUCGGAGGAUAUUCAUAGCCGAAAGGCACAUGAGGAUCACCCAUGUGCGGAAACGCUUGGGAGAAGGCCGAUAGCUAG |  |  | 25.7 | 15.2 |
| ACAGACCAUCGAGGAUAUGAACAUGAGGAUCACCCAUGUAAGUGGAAGAUGGUGAUUCCUGGGCUUCAGAAGGCGAACGUCAGG | 6.12 | 11.8 |  |  |

| Sequence | apparent Kd [1] [nM] | apparent Kd [2] [nM] | apparent Kd [3] [nM] | apparent Kd [4] [nM] |
| --- | --- | --- | --- | --- |
| AGAUGUACAGCGAUAUGAUCGAGAGAUCAUGUCGCUGAAUUUAGAAGGACAUGAGGAUCACCCAUGUAGGAUAUGGGUGUAAUA |  |  | 80.8 | 72.8 |
| GUCGUGUGAGGAUAUGAUUAAUAGACGGGAUUGCGACUGCAUCAGAAGGCACAUGAGGAUCACCCAUGUAUGAA | 19.4 | 63.5 |  |  |
| UUUGUCUGUGUGAGGAUAUACUUUUUUUGGUUUUUGUAGAAGGCACAUGAGGAUCACCCAUGUAUUUUGUUGUG | 37.7 | 50.2 |  |  |
| CGCGAAAACAUAGGAUAUUGUUACAUGAGGAUCACCCAUGUCAACCAUUUAUCUCAAAUUGUUGACAAGAAGGAUGAGGUCGCG |  |  | 113 | 28.4 |
| GGCCGUAAUAAGGAUAUCACUAGCUUCGGCUAGUGAGAAGGUAUUACAUGAGGAUCACCCAUGUGGUCAGGCCA | 279 | 730 |  |  |
| GGUGCGUAUGUUAGGAUAUGCUGGUCCUUGGAUCGGCAGAAGGUACAUGAGGAUCACCCAUGUGGUGUCGUUCC | 64.8 | 72.4 |  |  |
| ACGCCCUGAGGAUAUCUUUUCCCGUACAUGAGGAUCACCCAUGUUUUCCUCCGGGCUUCGAGAGAAGGCAGGCCCA | 22.3 | 41.2 |  |  |
| GCAUUUCAGUAAGGAUAUAUAAACAUGACGAUACAUGAGGAUCACCCAUGUGUAGAAGGUACUAAUACAUAUAAUGCAAUGGUC | 26.6 | 21.1 |  |  |
| AAAGAUCCUCAGAAGGGCUCGUCCUAUAAGAUAGCAGGAUAUGAGGAGAUUGCCAAACAUGAGGAUCACCCAUGUAGUUGGAGU |  |  | 83.5 | 14.8 |
| UUACUCAUGUAAGGAUAUGCAGCCGUUUCGGCUGCAGAAGGUACUAUAAUACAUGAGGAUCACCCAUGUCUCUAUUAUUUAGUG |  |  | 52.8 | 87.5 |
| UGCCAAGCAGGAUAUGCACGUAAUAACAUGAGGAUCACCCAUGUGACCGAUUUAUAUUCUGCAGAAGGGCUUGGAU | 54.9 | 152 |  |  |
| AUGAAAGUAACACAGGAUAUCGAGGAUACAACAUGAGGAUCACCCAUGUACAUACGAACGUAUAACGAGAAGGGUGGAUGAUCUUC |  |  | 244 | 639 |
| AGUGUCAUCGAGAAGGCCUCAACAUGAGGAUCACCCAUGUUGCAAAAUGGGAGGAUAUCGCGCGUUAAAAAACGUUUCGUAGCA |  |  | 38.3 | 17.5 |
| UGAAAUCAUGUAGGAUAUGCAUGGCGAAGCUACGCAGAAGGACAUGAGGAUCACCCAUGUUAAAGCUACCGGAUACGGUGGCAA | 192 | 156 |  |  |
| GACUCGAAUGUAGGAUAUGCUGAGGAUAACUCAGCAGAAGGACAUGAGGAUCACCCAUGUAAAUGAGUGAAUAAUAAACGAGUC | 1400 | 129 |  |  |
| GUCAGUGUGGUAGGAUAUCGAAACGGUCAGUUACGAGAAGGGCUACAUGAGGAUCACCCAUGUAUCCAGGAUCGGCUUACAGUA | 6.16 | 6.27 |  |  |
| AAACACGGACAUGAGGAUCACCCAUGUAAUAAUAACAUUGGGAGAAGGCCGAUUGCAAAGCAAUCGGAGGAUAUUCAUACCGUG |  |  | 279 | 447 |
| AUGCUAUAUGUAGGAUAUUCAAAGAAAGAGAAUGAAGAAGGACAUGAGGAUCACCCAUGUAAAAUGUAGAUAGAUAUCAUACAU | 18 | 14 |  |  |
